Data on 2 compounds can be found in article PMC4624265 (Nuclear medicine and biology, 2015).

Data set [1] has as its target T1, PSMA (Homo sapiens, UniProt Q04609). The data set can be described thus: Reversibility assay. It counts as biochemical.
Data set [2] deals with T1, PSMA. The data set can be described thus: PSMA inhibition assay. It counts as biochemical.
The subject of data set [3] is mice bearing CWR22Rv1 tumor xenografts. The data set can be described thus: Ex vivo biodistribution in CWR22Rv1 tumor-bearing mice. The note with it: indicated by insignificant bone uptake. The essentials:
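Male athymic NCr-nu/nu mice carried CWR22Rv1 xenografts (about 10^6 cells in 50/50 complete medium/matrigel, right shoulder), used 4–5 weeks after implantation. Under isoflurane, HPLC-purified radiotracer (35–40 μCi in saline) was given by tail vein. For blocking, 250 μg of the PSMA inhibitor in saline was given 1 h before tracer, 4 h group only. Mice were euthanized at 1 h or 4 h, n = 4. Blood was taken by cardiac puncture; organs were weighed and gamma-counted. %ID/g was calculated against standards; two-tailed t-test, p<0.05.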

T1 sequence (Q04609 whole entry): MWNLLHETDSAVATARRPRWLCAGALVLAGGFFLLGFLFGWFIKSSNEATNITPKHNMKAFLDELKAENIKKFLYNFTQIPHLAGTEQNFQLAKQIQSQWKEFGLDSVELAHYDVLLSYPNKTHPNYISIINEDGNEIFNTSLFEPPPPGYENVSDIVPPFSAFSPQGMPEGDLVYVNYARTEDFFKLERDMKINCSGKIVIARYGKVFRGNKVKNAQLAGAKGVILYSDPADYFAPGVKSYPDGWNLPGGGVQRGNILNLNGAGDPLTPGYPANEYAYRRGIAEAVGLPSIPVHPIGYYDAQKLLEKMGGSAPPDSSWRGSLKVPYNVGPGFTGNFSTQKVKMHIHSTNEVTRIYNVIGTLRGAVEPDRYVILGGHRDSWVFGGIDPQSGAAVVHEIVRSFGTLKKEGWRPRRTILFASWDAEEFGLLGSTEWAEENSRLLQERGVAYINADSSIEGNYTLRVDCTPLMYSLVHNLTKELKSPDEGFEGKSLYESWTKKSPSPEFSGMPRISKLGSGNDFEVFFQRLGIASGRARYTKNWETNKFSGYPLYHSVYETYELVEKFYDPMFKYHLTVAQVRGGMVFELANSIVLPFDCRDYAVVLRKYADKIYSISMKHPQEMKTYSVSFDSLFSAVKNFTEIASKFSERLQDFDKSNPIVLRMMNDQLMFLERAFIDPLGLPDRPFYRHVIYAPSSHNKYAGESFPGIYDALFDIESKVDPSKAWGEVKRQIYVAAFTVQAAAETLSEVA

The IC50 is the concentration needed to halve the response being measured. Read a high IC50 as a need for much substance. In the case of `NCCCCCC(=O)N[C@@H](CCC(=O)N[C@H](CCCOP(=O)(O)NC(CCC(=O)O)C(=O)O)C(=O)O)C(=O)O` (stereo partly drawn) [compound 3, 2-(((S)-((4R)-4-(4-(6-aminohexanamido)-4-carboxybutanamido)-4-carboxybut-oxy) (hydroxy)phosphoryl)amino)pentanedioic acid], on PSMA [1], the “Mode of binding to PSMA” value is recorded as “irreversible”. The compound also displayed an IC50 on PSMA [2] of 19 nM.

As for `O=C(O)CCC(NP(=O)(O)OCCC[C@@H](NC(=O)CC[C@H](NC(=O)CCCCCNC(=O)c1ccc(F)cc1)C(=O)O)C(=O)O)C(=O)O` (stereo partly drawn) [compound 5, 2-(((S)-((4R)-4-carboxy-4-(4-carboxy-4-(6-(4-fluorobenzamido)hexanamido)butanamido)butoxy)(hydroxy)phosphoryl)amino) pentanedioic acid], the “Mode of binding to PSMA” value at PSMA [1] is listed as “irreversible”. Further, the Defluorination in vivo result in data set [3] is reported as “no defluorination”.
